The values that follow come from ChEMBL document CHEMBL3102858, “Anti-hepatitis C virus dinorditerpenes from the roots of Flueggea virosa” (J Nat Prod, 2014).

A short description of series [1]: Cytotoxicity against human Huh7.5 cells after 72 hrs. It counts as cell-based. Conditions: Huh-7, 72 h. A digest of the protocol:
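Huh7.5 cells, derived from human hepatoma Huh7, were grown in DMEM with 10% heat-inactivated FBS and 1% nonessential amino acids. They were preseeded at 1 × 10^4 cells/well for 24 h, then given serial compound concentrations. Viable cells were measured after 72 h with the CellTiter 96 Aqueous One Solution kit. IC50 is the concentration inhibiting cell growth by 50%.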

The subject of series [2] is Hepatitis C virus. As to the kind of experiment: Antiviral activity against HCV expressing JC1-Luc2A infected in Huh7.5 cells assessed as inhibition of viral infection after 72 hrs by luciferase reporter gene assay. The settings on record: Huh7.5, 72 h. The series is classed as functional, organism-based, Hepacivirus hominis. A digest of the protocol: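 Huh7.5 cells were preseeded at 1 × 10^4 cells/well for 24 h, then exposed to JC1-Luc2A reporter HCV (0.1 MOI) for 4 h. The inoculum was removed and the cells washed three times. Fresh medium with compounds was added. After 72 h, luciferase activity was read in cell lysates (Bright-Glo). EC50 is the concentration inhibiting HCVcc infection by 50%.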

Series [3] is described as follows: Therapeutic index, ratio of IC50 for human Huh7.5 cells to EC50 for HCV. Conditions: read-out: Ratio IC50/EC50. It counts as cell-based, Huh-7. The method, boiled down: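 TI was calculated as IC50/EC50. IC50 came from the 72 h Huh7.5 viability assay and EC50 from the 72 h JC1-Luc2A HCVcc luciferase infection assay.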

For `Cc1cc2c(cc1O)[C@]1(C)CC[C@H](O)C(C)(C)[C@H]1C=C2`, the IC50 (usually the concentration that inhibits the measured activity by half) in series [1] is 54.9 µM. Further, in series [2], the concentration giving a half-maximal response (EC50) (as a rule, the concentration that produces a half-maximal response) turned out to be 5.6 µM. Besides, the selectivity ratio in series [3] worked out at 9.8.
In turn, `Cc1cc2c(cc1O)[C@]1(C)CC[C@H](O)C(C)(C)[C@H]1CC2` gave an IC50 in series [1] of 54.3 µM. Further, in series [2], the EC50 was determined as 12 µM. Further, the selectivity ratio in series [3] amounted to 4.5.
For the compound `C=C[C@]1(C)C=C2CC[C@H]3C(C)(C)[C@H](O)CC[C@]3(C)[C@H]2C[C@@H]1O`, in series [1], half-maximal inhibition (IC50) required 167 µM. Besides, the half-maximal effective concentration (EC50) in series [2] turned out to be 52.7 µM. For the same compound, in series [3], the selectivity ratio amounted to 3.2.
In series [1], `COc1cc2c(cc1C)C=C[C@@H]1C(C)(C)[C@H](O)CC[C@@]21C` returned an IC50 of 70 µM. In series [2], the EC50 is 24.9 µM. Further, in series [3], the selectivity ratio came to 2.8.
For the compound `COc1cc2c(cc1CO)C=C[C@@H]1C(C)(C)[C@H](O)CC[C@@]21C`, half-maximal inhibition in series [1] (IC50) required 125 µM. For the same compound, in series [2], the EC50 was 27.4 µM. Also, in series [3], the selectivity ratio came out at 4.6.
Regarding `COc1cc2c(cc1CO)C=C[C@@H]1C(C)(C)[C@@H](O)CC[C@@]21C`, in series [1], the IC50 is 151 µM. In addition, the EC50 in series [2] is 30.5 µM. In addition, the selectivity ratio in series [3] came to 4.9.
In turn, `Cc1cc2c(cc1O)[C@]1(C)CCC(=O)C(C)(C)[C@H]1C=C2` came in with an IC50 in series [1] of 86.5 µM. In series [2], the EC50 was 25.5 µM. The selectivity ratio in series [3] came to 3.4.
Turning to `COc1cc2c(cc1C)C=C[C@@H]1C(C)(C)C(=O)CC[C@@]21C`, in series [1], inhibition was half-maximal at 81.8 µM (IC50). Moreover, the EC50 in series [2] worked out at 47.3 µM. In addition, the selectivity ratio in series [3] came out at 1.7.
Regarding `Cc1cc2c(cc1O)[C@]1(C)CCC(=O)C(C)(C)[C@H]1[C@H](O)C2`, the IC50 in series [1] was found to be 292 µM. The EC50 in series [2] came to 52.8 µM. In addition, in series [3], the selectivity ratio was 5.5.
For `COc1cc2c(cc1C)[C@H]1C[C@@H]3C(C)(C)[C@H](O)CC[C@@]23CO1`, half-maximal inhibition in series [1] (IC50) was put at 419 µM. For the same compound, the EC50 in series [2] stood at 7.5 µM. For the same compound, in series [3], the selectivity ratio amounted to 55.9.
Compound `COc1cc2c(cc1C)CC[C@@H]1C(C)(C)[C@@]3(O)CC[C@@]21CO3` had an IC50 in series [1] of 297 µM. The EC50 in series [2] worked out at 6.6 µM. In series [3], the selectivity ratio was determined as 45.
With `C=CCc1ccc(O)c(-c2ccc(O)c(CC=C)c2)c1` [HONOKIOL], the EC50 in series [2] amounted to 9.4 µM. Also, the selectivity ratio in series [3] worked out at 6.2.
In series [1], `C=Cc1c(C)c(O)cc2c1CC[C@@H]1C(C)(C)[C@H](O)CC[C@@]21C` [SPRUCEANOL] gave an IC50 of 52.4 µM. Besides, the EC50 in series [2] was 5 µM. Also, the selectivity ratio in series [3] worked out at 10.5.
